Measured values gathered from unrelated publications.
Compare with care: the assays were run in different laboratories.
ADRA1A: Alpha-1A adrenergic receptor (ADRA1A, Homo sapiens, UniProt P35348)
rep main protease: Replicase polyprotein 1ab, main protease (rep, Severe acute respiratory syndrome coronavirus 2, UniProt P0DTD1)
MAL12: Alpha-glucosidase MAL12 (MAL12, Saccharomyces cerevisiae S288c, UniProt P53341)

The inhibition of `CN1CCC[C@H]1c1cccnc1` is reported as -6.17% (ADRA1A; ligand displacement; 50 µM).
`COc1cc(O)c2c(=O)c(OC)c(-c3ccc(OC)c(OC)c3)oc2c1` has an inhibition of 5.84% (rep main protease; enzyme activity; inhibitor; 10 µM).
`c1cncc([C@@H]2CCCN2)c1` gave an inhibition of -8.12% (ADRA1A; ligand displacement; 50 µM).
`COc1cc2c(cc1OC)-c1c(OC)c(OC)cc3c1[C@H](C2)N(C)CC3` (racemic) gave an inhibition of 69% (ADRA1A; ligand displacement; radioligand; 10 µM).
`O=c1c(O)c(-c2ccc(O)cc2)oc2c(O)c(O)cc(O)c12` has a kinact of 0.000152 s⁻¹ (rep main protease; enzyme activity; inhibitor).
`CN1C(=O)/C(=N\Nc2ncc(-c3cc4ccccc4oc3=O)s2)c2cc(Cl)ccc21` has an inhibition of 48.3% (MAL12; enzyme activity; inhibitor; absorbance; 100 µM).
For `O=C(O)c1cc(O)c(O)c(O)c1`, the kinact was 0.00079 s⁻¹ (rep main protease; enzyme activity; inhibitor).
`COc1cc2c3c(c1OC)-c1c(cccc1OC)CC3N(C)CC2` (racemic) has an inhibition of 65% (ADRA1A; ligand displacement; radioligand; 10 µM).
`COc1ccc(-c2cc(=O)c3c(O)cc(OC)cc3o2)cc1` gave an inhibition of 3.99% (rep main protease; enzyme activity; inhibitor; 10 µM).
For `[2H]c1c([2H])c([C@]2([2H])CCCN2C(=O)C(C)(C)Oc2ccc3cn[nH]c3c2)c([2H])c([2H])c1C([2H])([2H])[2H]`, the remaining binding was 59% (Homeodomain-interacting protein kinase 4 (HIPK4, Homo sapiens, UniProt Q8NE63); binding; competition with immobilised ligand; 1 µM).
The inhibition of `CCc1ccc(N2C(=O)/C(=C3/C(=O)N(C)c4ccc(Cl)cc43)NC2=S)cc1` is reported as 62.1% (MAL12; enzyme activity; inhibitor; absorbance; 200 µM).
For `O=C(O[C@@H]1Cc2c(O)cc(O)cc2O[C@@H]1c1ccc(O)c(O)c1)c1cc(O)c(O)c(O)c1`, the kinact/KI was 9.76 M⁻¹ s⁻¹ (rep main protease; enzyme activity; inhibitor).
`C[C@H]1O[C@H](O[C@H]2[C@H](O)[C@@H](O)[C@@H](O[C@H]3[C@H](O)[C@@H](O)C(O)O[C@@H]3CO)O[C@@H]2CO)[C@H](O)[C@@H](O)[C@@H]1N[C@H]1C=C(CO)[C@@H](O)[C@H](O)[C@H]1O` (stereo partly shown) gave an inhibition of 63.9% (MAL12; enzyme activity; inhibitor; absorbance; 774.5 µM).
With `COc1cc(O)c2c(=O)c(OC)c(-c3ccccc3)oc2c1` the inhibition was 3.04% (rep main protease; enzyme activity; inhibitor; 10 µM).
For `CN1C(=S)N(c2ccccc2)C(=O)/C1=C1/C(=O)N(C)c2ccc(Cl)cc21`, the inhibition was 54.2% (MAL12; enzyme activity; inhibitor; absorbance; 200 µM).
`CC(C)CC(=O)OC[C@H]1O[C@@](C#N)(c2ccc3c(N)ncnn23)[C@H](O)[C@@H]1O` gave an inhibition of 3% (ADRA1A; cell-free assay; 20 µM).
